From ChEMBL document CHEMBL4387738 (Bioorg Med Chem Lett, 2019) come the findings set out here.

Assay [1] concerns HCT-116. The assay can be described thus: Induction of apoptosis in human HCT116 cells assessed as late apoptotic cells at 5 to 25 uM incubated for 24 hrs by Annexin-V-FITC/propidium iodide staining based flow cytometric method relative to taxol. It counts as functional, cell-based. The procedure, abridged:
(§1)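 HCT116 cells exposed to 5, 10 or 25 μM for 24 h, then stained with annexin V and propidium iodide and analysed by flow cytometry. DMSO was the negative control and Taxol the apoptosis control. Total apoptosis counted all annexin V-positive cells, early apoptosis was annexin V-positive/PI-negative, and late apoptosis was annexin V/PI double-positive.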

For assay [2], the target named is Endoplasmic reticulum chaperone BiP (Homo sapiens) (UniProt P11021). Kind of assay: Inhibition of GRP78 (26 to 636 residues) (unknown origin) expressed in Escherichia coli BL21 DE3 cells pre-incubated for 10 mins before FITC-NRLLLTG fluorescent peptide addition in presence of 20 uM ADP followed by further incubation for 2 hrs by fluorescence polarization assay. In a few lines:
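Fluorescence polarization competition assay in 384-well format. Full-length GRP78 (0.75 μM) was held in the ADP-bound closed state with FITC-NRLLLTG (100 nM), and loss of polarization was read. DMSO was the negative control and heat-denatured GRP78 the positive control. IC50 was taken from a 10-point dose response.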

The subject of assay [3] is HCT-116. Kind of assay: Induction of apoptosis in human HCT116 cells assessed as apoptotic cells at 10 uM incubated for 24 hrs by Annexin-V-FITC/propidium iodide staining based flow cytometric method relative to taxol. It counts as functional, cell-based. In a few lines:
as §1
Background: A flow cytometer gives signals particle by particle.

For assay [4], the system named is HCT-116. Kind of assay: Induction of autophagy in human HCT116 cells assessed as reduction in p62 level at 2 to 10 uM after 16 hrs by Western blot analysis. For orientation: Immunoblotting shows a protein as a band on a membrane.
Assay [5] is described as follows: Inhibition of bacterial DnaK pre-incubated for 10 mins before FITC-NRLLLTG fluorescent peptide addition in presence of 20 uM ADP followed by further incubation for 2 hrs by fluorescence polarization assay. Also on record: species or system Bacteria. In a few lines: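 Repeat of the GRP78 fluorescence-polarization substrate-binding assay with the bacterial HSP70 DnaK in place of GRP78. The FITC-NRLLLTG peptide binds the substrate-binding domain in the ADP-bound closed state, raising polarization; inhibitors keep polarization low. Compound was tested in dose response and the IC50 derived. DnaK construct and concentration are not given.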
Background: Fluorescence polarisation rises when a labelled molecule tumbles more slowly, as on binding a larger partner.

Assay [6] deals with HCT-116. The assay can be described thus: Induction of apoptosis in human HCT116 cells assessed as increase in early apoptotic cells at 5 to 25 uM incubated for 24 hrs by Annexin-V-FITC/propidium iodide staining based flow cytometric method relative to taxol. It counts as functional, cell-based. In a few lines: as §1
For assay [7], the system named is HCT-116. The assay can be described thus: Induction of autophagy in human HCT116 cells assessed as increase in LC3-2 level at 2 to 10 uM after 16 hrs by Western blot analysis.
For assay [8], the system named is HCT-116. The assay can be described thus: Induction of apoptosis in human HCT116 cells assessed as increase in apoptotic cells at 25 uM incubated for 24 hrs by Annexin-V-FITC/propidium iodide staining based flow cytometric method relative to taxol. It counts as functional, cell-based. In a few lines: as §1
Assay [9] relates to HCT-116. The assay can be described thus: Induction of autophagy in human HCT116 cells assessed as reduction in LC3-1 level at 2 to 10 uM after 16 hrs by Western blot analysis.
The test system of assay [10] is HCT-116. The assay can be described thus: Induction of apoptosis in human HCT116 cells 25 uM incubated for 16 to 48 hrs by Annexin-V-FITC/propidium iodide staining based flow cytometric method. It counts as functional, cell-based. As to conditions: TDE = time-dependent effect. The procedure, abridged: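 Time course in HCT116 cells. After treatment, cells were stained with annexin V and propidium iodide and analysed by flow cytometry. Early apoptosis was scored as annexin V+/PI−, late apoptosis as annexin V+/PI+. DMSO served as the negative control and Taxol as the apoptosis control.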

Assay [11] deals with HCT-116. The assay can be described thus: Induction of apoptosis in human HCT116 cells at 5 to 25 uM incubated for 24 hrs by Annexin-V-FITC/propidium iodide staining based flow cytometric method. It counts as functional, cell-based. In a few lines:
as §1

The structures appear in SMILES notation. Calls of active or inactive are those of the source. The calls are words filed in the database; no cut-off is given here.

Chain of Endoplasmic reticulum chaperone BiP (Homo sapiens) (P11021 whole entry, the tested form may be a part): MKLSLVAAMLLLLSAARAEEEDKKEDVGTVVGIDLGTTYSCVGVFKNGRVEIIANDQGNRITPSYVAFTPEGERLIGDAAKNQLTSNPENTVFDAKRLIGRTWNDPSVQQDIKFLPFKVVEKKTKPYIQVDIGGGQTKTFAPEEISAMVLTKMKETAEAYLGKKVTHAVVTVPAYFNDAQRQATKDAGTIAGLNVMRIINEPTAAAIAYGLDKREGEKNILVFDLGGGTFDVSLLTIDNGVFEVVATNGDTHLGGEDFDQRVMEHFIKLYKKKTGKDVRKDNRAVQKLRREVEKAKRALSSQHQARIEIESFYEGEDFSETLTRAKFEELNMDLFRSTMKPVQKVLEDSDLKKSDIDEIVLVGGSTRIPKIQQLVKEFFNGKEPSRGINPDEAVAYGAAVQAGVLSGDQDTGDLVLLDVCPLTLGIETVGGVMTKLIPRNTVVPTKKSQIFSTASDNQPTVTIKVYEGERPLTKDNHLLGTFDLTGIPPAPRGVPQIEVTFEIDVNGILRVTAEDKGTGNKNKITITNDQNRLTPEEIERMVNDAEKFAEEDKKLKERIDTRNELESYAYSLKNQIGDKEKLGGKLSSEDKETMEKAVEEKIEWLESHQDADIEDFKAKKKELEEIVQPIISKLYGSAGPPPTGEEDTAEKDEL

For the compound `CC(=O)O[C@H]1C(=O)[C@@]2(C)[C@H]([C@H](OC(=O)c3ccccc3)[C@]3(O)C[C@H](OC(=O)[C@H](O)[C@@H](NC(=O)c4ccccc4)c4ccccc4)C(C)=C1C3(C)C)[C@]1(OC(C)=O)CO[C@@H]1C[C@@H]2O`, the outcome in the assay on HCT-116 [1] was Active.
Take `Oc1c(Cl)cc(Cl)c(Cl)c1Sc1c(O)c(Cl)cc(Cl)c1Cl`: the inhibition result in assay [2] is “Active”.
`Oc1c(Cl)cc(Cl)cc1Cc1cc(Cl)cc(Cl)c1O`: in [2], the inhibition entry is “Active”.
With `Oc1c(Cl)cc(Cl)cc1Sc1cc(Cl)cc(Cl)c1O`, in assay [2], the inhibition result was “Active”.
As to `Oc1c(Cl)cc(Cl)c(Cl)c1Cc1c(O)c(Cl)cc(Cl)c1Cl` [HEXACHLOROPHENE], the outcome with HCT-116 [3], in the assay on HCT-116 [4], in the assay with HCT-116 [6], in the assay on HCT-116 [7], in the assay with HCT-116 [8] and with HCT-116 [1] was Active. Further, the outcome with HCT-116 [9] was Active. Also, the concentration for half-maximal inhibition (IC50) in [5] was 51.6 µM. Moreover, the inhibition result in assay [2] is “Dose-dependent effect”. For the same compound, the Activity entry in the assay with HCT-116 [10] was “Tde”; with HCT-116 [11], “Dose-dependent effect”.

The term IC50 denotes the midpoint of a concentration-inhibition curve.
